Type in all cases: functional, organism-based
The test system of experiment [1] is Haemonchus contortus. The experiment can be described thus: Antiparasitic activity against adult Haemonchus contortus assessed as reduction in FITC-dextran uptake at 10 nM after 24 hrs. In a few lines: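 Groups of about 10 adult worms held 6 h with or without 10 nM ivermectin. FITC-dextran (40 kDa, 5 mg/ml final) then added. After 24 h, worms washed in PBS, fixed in 10% formalin, and photographed under white and UV light as a measure of feeding.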

In experiment [2] the test system is Haemonchus contortus. The experiment can be described thus: Antiparasitic activity against adult Haemonchus contortus assessed as [3H]inulin uptake at 10 nM. A digest of the protocol: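 Adult females taken from sheep abomasa 10 to 15 weeks postinfection, held in RPMI 1640-based medium (pH 6.8) at 37°C, in groups of 10. Ivermectin in DMSO given at 0.1 to 100 nM; DMSO-only controls at 0.2% final. [3H]inulin (4 μCi/ml final) added after 6 h. After a further 24 h, worms solubilized in 0.5 M KOH at 50°C overnight, neutralized, and radioactivity counted. Done in triplicate.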

The test system of experiment [3] is Haemonchus contortus. The experiment can be described thus: Antiparasitic activity against adult Haemonchus contortus assessed as [3H]inulin uptake at 1000 nM.
Experiment [4] concerns Haemonchus contortus. The experiment can be described thus: Antiparasitic activity against adult Haemonchus contortus assessed as decrease in motility. In a few lines:
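Adult worms in groups of 10 in RPMI-based medium at 37°C, given ivermectin in DMSO at 0.1 to 100 nM, with 0.2% DMSO controls. Motility scored 30 h after start, using the O'Grady and Kotze system. Triplicate.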

The test system of experiment [5] is Haemonchus contortus. The experiment is described as follows: Antiparasitic activity against adult Haemonchus contortus pharyngeal ligation model assessed as decrease [3H]inulin uptake at 10 nM.

Calls of active or inactive are those of the source. The rule behind the calls is not given here.

IVERMECTIN: the outcome in the experiment on Haemonchus contortus [1] and with Haemonchus contortus [5] was Active. Moreover, the outcome in the experiment with Haemonchus contortus [2] and in the experiment with Haemonchus contortus [3] was inactive. Moreover, in the experiment with Haemonchus contortus [4], the Activity result is “Dose-dependent effect”.

The values are drawn from ChEMBL document CHEMBL1255460, “Cyclotide interactions with the nematode external surface” (Antimicrob Agents Chemother, 2010).
